STAT1 inh: STAT1 signaling inhibitors, primary screen, cell-based, HTS, luciferase reporter | NIH 3T3 STAT1-luciferase reporter, IFN-gamma, luminescence | inhibition, % at 5.5 µM | 200,000 compounds, 0.35% hits;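 active = inhibition above a set limit, the mean inhibition across all tested compounds plus 3 SD, cut at about 34% in these data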
STAT3 inh-1: IL-6 driven STAT3 reporter inhibitors, primary screen, U3A cells, luciferase, luminescence, MLSCN library | IL-6 STAT3-luciferase reporter; host cell line lacks STAT1 | inhibition, % at 5.5 µM | 190,000 compounds, 0.89% hits;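 active = inhibition above the mean inhibition across all screened compounds plus 3 SD, cut at about 44% in these data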
STAT3 act: IL-6 driven STAT3 reporter potentiators, primary screen, U3A cells, luciferase, luminescence, MLSCN library; 190,000 compounds, 0.91% hits; activation (% of control), % at 5.6 µM; IL-6 STAT3-luciferase reporter; 100% = signal with IL-6 EC80 alone; AID 871, 2007;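 active = activation above the screen-wide mean of compound activation plus 3 SD, cut at about 130% in these data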
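Assay system – human STAT1-deficient U3A cells with stable STAT3-luciferase reporter · Also added – IL-6 (33 ng/mL) · Schedule – compound 1 h, then IL-6 6 h at 37 °C · Technique – reporter luminescence signal · Evaluation – % activation versus median of IL-6-stimulated wells · Benchmarks – IL-6-only wells as 100% reference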
STAT1 activator: STAT1 signaling activators, primary screen, cell-based, HTS, luciferase reporter; 200,000 compounds, 2.6% hits; NIH 3T3 STAT1-luciferase reporter, IFN-gamma, luminescence; 100% = IFN-gamma alone, no compound; activation (% of control), % at 5.5 µM; AID 932, 2007;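 active = activation above the screen-wide mean activation plus 3 SD, cut at about 130% in these data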
Cl transport mod: KCC2 cotransporter modulators, thallium flux, primary screen, cell-based, HEK293 KCC2, FluoZin-2 fluorescence, MLSMR | Solute carrier family 12 member 5 (Homo sapiens), Q9H2X9 | KCC2 cells, thallium flux FluoZin-2 fluorescence | B-score of Tl+ flux slope (higher = more flux/activation; lower = inhibition) at 10 µM | 190,000 compounds, 2.2% hits;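 active = thallium flux slope and its plate-corrected score both differing from the plate sample mean at a set confidence after two filtering rounds, in either direction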;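 note: slope of fluorescence scaled to starting intensity during 10 to 20 s after thallium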
Target sequence (Q9H2X9 whole entry, looked up): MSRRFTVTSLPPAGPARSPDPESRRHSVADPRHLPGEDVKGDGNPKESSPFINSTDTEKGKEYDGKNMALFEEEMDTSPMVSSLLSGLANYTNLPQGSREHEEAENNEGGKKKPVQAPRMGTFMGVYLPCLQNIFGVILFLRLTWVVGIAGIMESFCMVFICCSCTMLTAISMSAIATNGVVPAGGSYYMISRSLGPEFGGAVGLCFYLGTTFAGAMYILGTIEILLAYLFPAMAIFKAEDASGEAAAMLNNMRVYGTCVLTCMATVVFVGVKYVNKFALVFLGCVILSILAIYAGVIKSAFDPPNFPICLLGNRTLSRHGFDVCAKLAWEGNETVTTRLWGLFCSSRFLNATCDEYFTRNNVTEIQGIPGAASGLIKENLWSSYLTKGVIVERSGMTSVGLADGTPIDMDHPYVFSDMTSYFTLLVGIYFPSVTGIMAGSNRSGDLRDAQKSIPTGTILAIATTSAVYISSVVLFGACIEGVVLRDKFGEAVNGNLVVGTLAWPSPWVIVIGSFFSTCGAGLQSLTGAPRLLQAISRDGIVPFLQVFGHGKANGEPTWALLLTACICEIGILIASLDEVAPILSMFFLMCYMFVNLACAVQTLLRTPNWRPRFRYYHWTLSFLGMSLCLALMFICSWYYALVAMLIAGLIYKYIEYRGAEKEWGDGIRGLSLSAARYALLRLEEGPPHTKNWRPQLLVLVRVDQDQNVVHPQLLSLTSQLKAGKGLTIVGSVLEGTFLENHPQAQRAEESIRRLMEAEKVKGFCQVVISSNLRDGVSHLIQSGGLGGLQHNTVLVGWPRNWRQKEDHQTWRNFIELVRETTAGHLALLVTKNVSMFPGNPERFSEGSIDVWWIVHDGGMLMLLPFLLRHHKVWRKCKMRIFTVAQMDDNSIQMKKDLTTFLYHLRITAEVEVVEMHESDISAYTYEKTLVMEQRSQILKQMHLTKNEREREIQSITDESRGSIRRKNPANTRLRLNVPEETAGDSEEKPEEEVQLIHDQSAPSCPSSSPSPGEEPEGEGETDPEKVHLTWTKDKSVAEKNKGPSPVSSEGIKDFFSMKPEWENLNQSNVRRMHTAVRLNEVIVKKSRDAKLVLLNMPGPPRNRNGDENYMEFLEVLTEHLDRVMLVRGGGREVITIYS
HSV replic up: enhancers of HSV replication in host cells, fold increase, host cell viability | HSV replication augmentation in cells | maximum fold increase | 220,000 compounds, 0.005% hits | AID 1956, 2009; in the data active = maximum fold increase above about 1.5; inconclusive = no clear call, values can overlap the other calls; tested in PC3 cells
STAT3 inh-2: STAT3 reporter inhibitors, retest of hits, confirmation, U3A cells, luciferase, luminescence; shares compounds with STAT3 inh-1; IL-6 STAT3 luciferase reporter; cell line lacks STAT1; inhibition, % at 5.7 µM; 1,200 compounds, 45% hits;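 active = inhibition above the hit cutoff computed for the primary STAT3 screen, cut at about 44% in these data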
NFkB inh 2: NF-kB reporter inhibitors in human cells, confirmation, counter-screen for STAT3 inhibitor project, cell-based, HEK293T, luciferase, TNF-alpha stimulus. shares compounds with STAT3 inh-1. TNF-alpha induced. inhibition, % at 5.7 µM. 1,200 compounds, 36% hits. AID 1308, 2008;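 active = inhibition above the mean of solvent-only control wells plus 3 SD, cutoff set per campaign, cut at about 13% in these data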
STAT1 inh 2: STAT1 reporter inhibitors, IFN-gamma induced, confirmation, counter-screen for STAT3 inhibitor project, cell-based, NIH 3T3, luciferase luminescence; shares compounds with STAT3 inh-1; 1,200 compounds, 27% hits; NIH 3T3 STAT1-luciferase reporter; inhibition, % at 5.7 µM;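 active = inhibition above the mean plus 3 SD of solvent-only control wells, limit set per screening run, cut at about 16% in these data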
Numbers stand for hits; - = inactive; ? = inconclusive; . = no result given. Rows were chosen to be rich in hits. Some 5.5% of all compounds tested hit in one or more screens of this group.

SMILES	STAT1 inh	STAT3 inh-1	STAT3 act	STAT1 activator	Cl transport mod	HSV replic up	STAT3 inh-2	NFkB inh 2	STAT1 inh 2
C[C@H]1CCC[C@H](O)CCCCCc2cc(O)cc(O)c2C(=O)O1	-	-	-	-	-	-	.	.	.
Cc1cc(C=C2C(=O)N(C)C(=S)N(C)C2=O)c(C)n1C1CCCCC1	-	-	-	-	.	?	.	.	.
O=C(Nc1ccncc1)c1cccn(Cc2ccccc2)c1=O	-	79	-	-	-	-	74	17	-
CCn1nc(-c2ccccc2)nc2c(=O)n(C)c(=O)nc1-2	-	62	-	-	-	-	74	49	41
CNC(=O)Oc1cccc(-c2cn3cc(Cl)ccc3n2)c1	-	92	-	-	-	-	82	-	-
Cc1ccc(NC2=NCCCS2)c(C)c1C	-	-	-	-	-	-	.	.	.
COc1ccc2nc(NC3=NCCN3)sc2c1	-	-	-	140	-	-	.	.	.
COc1ccc(-c2nc3ccccc3c(=O)n2-c2ccc(OC)cc2)cc1	-	-	-	-	-	-	.	.	.
COc1c(C)cc(C(=O)C2CCCN(Cc3ccccn3)C2)cc1C (stereo unspecified)	-	-	-	-	-	-	.	.	.
Nc1ccccc1C(=O)OCc1ccc([N+](=O)[O-])cc1	-	-	-	136	-	-	.	.	.
CC1C(C)N1CC(O)Cn1ccnc1[N+](=O)[O-] (stereo unspecified)	.	.	.	.	-	-	.	.	.
C[C@H]1CCC[C@@H](O)CCC/C=C/c2cc(O)cc(O)c2C(=O)O1	-	60	-	-	.	-	48	-	-
COc1ccc(N/N=C/c2c(O)n(-c3ccc(C)c(C)c3)c(=O)[nH]c2=O)cc1	-	48	-	-	-	-	-	-	-
C=CCN=C(SCC(=O)c1ccc(Cl)cc1)c1c(O)n(C)c(=O)n(C)c1=O	.	.	.	.	-	-	.	.	.
CN1C(=O)/C(=C\c2ccc(N3CCCCC3)o2)C(=O)NC1=S	-	-	-	133	.	?	.	.	.
Cc1ccc(-n2c(O)c(/C=N/Nc3ccccc3)c(=O)[nH]c2=O)cc1C	.	.	.	.	.	-	.	.	.
Cc1cc(C=C2C(=O)NC(=S)NC2=O)c(C)n1C1CCCC1	-	-	-	136	-	-	.	.	.
CCOC(=O)C1(c2ccccc2)CCN(CCC(C#N)(c2ccccc2)c2ccccc2)CC1	.	.	.	.	.	-	.	.	.
CCCCn1c(C)c(C(=O)O)c2cc(OC)ccc21	-	52	-	-	.	-	-	-	-

Compound activity as filed in PubChem.
